Publication PMC6953265 (Molecular imaging and biology, 2019)
“And” between values parts separate entries of the source, which are not always exact repeats. Identical values can stand only once. Like-named read-outs stand apart in the source and are kept apart here. Each block holds one compound with its values, some of them ahead of it.

Key:
TSPO [1] = molecular target: T1, TSPO (Rattus norvegicus, UniProt P16257); format: binding; conditions: C6 glioma cell lysate; for IC50: read-out: TSPO binding affinity (IC50), competition with [^3H]PK 11195 (0.6 nM), 2 h at 25 °C
Procedure, shortened: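 C6 cells PBS-washed, then freeze-thawed three times in lysis buffer (5.0 mM HEPES, mannitol, sucrose, benzamidine, MgCl2, pH 7.4); lysate 0.5 mg/ml. Lysate incubated with [3H]PK 11195 (final 0.6 nM) and test compound (10−5 to 10−14 M), 2 h, 25 °C. Rapid filtration onto polyethylenimine-presoaked filters, scintillation counting. IC50 fitted in triplicate; fold values are IC50 ratios.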

TSPO [2] = molecular target: T1, TSPO; conditions: mean ± SEM, n = 5, cited from earlier work
TSPO [3] = molecular target: T1, TSPO; assay: Compartmental modeling of dynamic PET data; format: in vivo; conditions: for VT ratio between tumor and normal brain: from VT values of Table 1; for K1/k2 / VT / k3/k4 (BPND): mean ± SEM, n = 7
C6 glioma = assay: In vivo uptake of [^18F]VUIIS1018A, 60-min dynamic PET in C6 glioma-bearing rats; set-up: species or system rat
Procedure, shortened: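 Male Wistar rats, 1.0 × 10^5 C6 glioma cells implanted stereotactically in right hemisphere 2 weeks before imaging; tumours confirmed by T2-weighted MRI at 4.7T. Venous and arterial catheters placed. 18F-labelled tracer 1.1 ± 0.3 mCi given via jugular catheter in microPET; 60-min listmode dynamic scan (32 frames), CT attenuation correction, 2D OSEM reconstruction. Tumour and contralateral brain VOIs gave time-activity curves.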

TSPO [4] = molecular target: T1, TSPO; format: in vivo; conditions: blocking with [^19F]VUIIS1018A 10 mg/kg 5 min before tracer
Procedure, shortened: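 C6 glioma-bearing male Wistar rats, catheterised venous and arterial. Unlabelled (19F) analogue of tracer, 10 mg/kg, given 5 min before 18F tracer (1.1 ± 0.3 mCi, jugular catheter), then 60-min dynamic microPET with CT attenuation correction. Time-activity curves from tumour and contralateral brain VOIs. BPND maps by SRTM2, normal cerebrum as reference tissue. n = 3.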

TSPO [5] = molecular target: T1, TSPO; conditions: earlier study; cited from earlier work

- fold lower binding affinity than VUIIS1018A (TSPO [1]; ratio of IC50 values): 6000 fold
- IC50 (TSPO [1]): 100 nM
SMILES: CCCCc1cc(C)n2nc(-c3ccc(OCCF)cc3)c(CC(=O)N(CC)CC)c2n1 [VUIIS1018B]

- fold enhancement in binding affinity compared with DPA-714 (TSPO [1]; ratio of IC50 values): ~700 fold
- fold enhancement in binding affinity compared with VUIIS1008 (TSPO [1]; ratio of IC50 values): 20 fold
- IC50 (TSPO [1]): 0.0162 nM
SMILES: CCCCc1cc(C)nc2c(CC(=O)N(CC)CC)c(-c3ccc(OCCF)cc3)nn12 [VUIIS1018A]

Continued, compound first:

SMILES: CCc1cc(CC)n2nc(-c3ccc(OCC[18F])cc3)c(CC(=O)N(CC)CC)c2n1 [[^18F]VUIIS1008, 2-(5,7-Diethyl-2-(4-(2-[^18?F]fluoroethoxy)phenyl)pyrazolo[1,5-a]pyrimidin-3-yl)-N,N-diethylacetamide]
- K1/k2 (TSPO [2]; Brain): 0.855 ± 0.325
- VT (TSPO [2]; Brain): 4.210 ± 1.612
- k3/k4 (BPND) (TSPO [2]; Brain): 4.435 ± 1.387
- k3/k4 (BPND) (TSPO [2]; Brain, listed as [^18 F]VUIIS1008): 4.43
- K1/k2 (TSPO [2]; Tumor): 1.902 ± 0.816
- VT (TSPO [2]; Tumor): 25.224 ± 10.035
- k3/k4 (BPND) (TSPO [2]; Tumor): 12.63 and 12.634 ± 1.406
- VT ratio between tumor and normal brain (TSPO [3]): 6.0

SMILES: CCCCc1cc(C)nc2c(CC(=O)N(CC)CC)c(-c3ccc(OCC[18F])cc3)nn12 [[^18F]VUIIS1018A, 2-(7-Butyl-2-(4-(2-[^18F]Fluoroethoxy)phenyl)-5-Methylpyrazolo[1,5-a] Pyrimidin-3-yl)-N,N-Diethylacetamide]
- fold enhancement in binding affinity compared with DPA-714 (TSPO [1]; ratio of IC50 values): approximately 700 fold
- fold enhancement in binding affinity compared with DPA-714 (TSPO [1]; ratio of IC50 values, listed as [^18 F]VUIIS1018A): 700 fold
- K1/k2 (TSPO [3]; Brain): 0.311 ± 0.036
- VT (TSPO [3]; Brain): 1.214 ± 0.190
- k3/k4 (BPND) (TSPO [3]; Brain): 2.91 and 2.913 ± 0.456
- K1/k2 (TSPO [3]; Tumor): 0.532 ± 0.130
- VT (TSPO [3]; Tumor): 11.036 ± 3.731
- k3/k4 (BPND) (TSPO [3]; Tumor): 23.10 and 23.097 ± 4.757
- VT ratio between tumor and normal brain (TSPO [3]): 9.1
- fold higher k3/k4 in tumor compared with healthy brain (TSPO [3]; from k3/k4 values of Table 1): 8 fold
- accumulation in C6 gliomas (C6 glioma): robust accumulation
- accumulation in normal brain (C6 glioma): negligible accumulation
- circulating plasma radioactivity compared with the unblocked scenario (TSPO [4]): significantly elevated
- effect of blocking dose on accumulation in the normal brain (TSPO [4]): insignificant effect
- overall reduction in tumor PET signal (TSPO [4]; mean ± SD, n = 3): 48.3 ± 2.8%

SMILES: CCc1cc(CC)n2nc(-c3ccc(OCCF)cc3)c(CC(=O)N(CC)CC)c2n1 [VUIIS1008, 2-(5,7-diethyl-2-(4-(2-fluoroethoxy)phenyl)pyrazolo[1,5-a]pyrimidin-3-yl)-N,N-diethylacetamide]
- fold enhancement in binding affinity compared to DPA-714 (TSPO [5]): 36 fold
